From ChEMBL document CHEMBL1149387, “Novel potent hepatitis C virus NS3 serine protease inhibitors derived from proline-based macrocycles” (J Med Chem, 2006) come the findings set out here.

One data set addresses NS3 (Hepatitis C virus, UniProt A3EZJ3). Kind of data set: Inhibitory activity against HCV NS3 protease. More on the design: species or system Hepacivirus hominis. The gist of the method:
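Continuous assay with a single-chain NS3 serine protease carrying tethered NS4A. Values are reported as Ki*, the equilibrium constant that reflects the reversible covalent bond formed between the inhibitor ketone and the active-site serine, plus other enzyme–inhibitor contacts. Most inhibitors were tested as an inseparable mixture of two diastereomers at the P1 R-centre.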

The nature of data set [1]: AUC in orally dosed rat. The conditions noted are these: plasma, po. It counts as ADME, organism-based.
The nature of data set [2]: Bioavailability in sc dosed rat. It counts as ADME, organism-based. Particulars: in vivo.
Data set [3] can be described thus: AUC in sc dosed rat. The format is ADME, organism-based. The conditions noted are these: plasma.
Data set [4] is described as follows: Selectivity for HNE over HCV NS3 protease.
Data set [5] in a line: AUC in iv dosed rat. The format is ADME, organism-based. Particulars: plasma.
In the next data set the test system is Hepatitis C virus. Kind of data set: Inhibition of HCV replication in a cellular replicon assay. It counts as functional, organism-based, Hepacivirus hominis. (In antiviral work, replicon cells carry a viral genome segment that copies itself.)
Data set [6] can be described thus: Oral bioavailability in rat. Particulars: in vivo. The format is ADME, organism-based.

Molecules are shown by their SMILES. Numbered stars: 1 amine (or outer) side, 2 acyl side, 3 side chain; on linkers, the order of the positions; unused ones are H or OH. Square brackets hold non-standard residues; d marks the D form. Peptide text beside a SMILES is read from it. * marks the point of attachment. Hyp = O=C(O)[C@@H]1C[C@@H](O)CN1; X1 = CCCC(N[*:1])C(=O)C(=O)[*:2]; Chg = N[C@H](C(=O)O)C1CCCCC1; Phg = N[C@H](C(=O)O)c1ccccc1; Boc = CC(C)(C)OC(=O)*; tBu = CC(C)(C)*

NS3, sequence (A3EZJ3 whole entry): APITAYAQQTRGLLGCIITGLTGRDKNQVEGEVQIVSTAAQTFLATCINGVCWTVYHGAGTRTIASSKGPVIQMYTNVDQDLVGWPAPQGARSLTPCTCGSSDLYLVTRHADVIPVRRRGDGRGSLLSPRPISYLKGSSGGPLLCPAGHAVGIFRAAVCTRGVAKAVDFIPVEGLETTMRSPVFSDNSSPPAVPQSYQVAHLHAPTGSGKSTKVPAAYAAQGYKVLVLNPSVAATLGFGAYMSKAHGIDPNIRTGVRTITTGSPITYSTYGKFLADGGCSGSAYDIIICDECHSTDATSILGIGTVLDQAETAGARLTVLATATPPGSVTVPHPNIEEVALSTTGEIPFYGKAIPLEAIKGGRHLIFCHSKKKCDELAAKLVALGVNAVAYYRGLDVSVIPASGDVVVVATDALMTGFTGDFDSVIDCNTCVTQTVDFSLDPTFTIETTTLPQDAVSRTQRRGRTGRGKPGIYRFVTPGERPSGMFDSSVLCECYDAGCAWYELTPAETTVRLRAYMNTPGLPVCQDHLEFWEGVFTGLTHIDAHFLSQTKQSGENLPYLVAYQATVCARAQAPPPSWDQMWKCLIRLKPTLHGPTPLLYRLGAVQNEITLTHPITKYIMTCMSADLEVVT

As for `CCCC(NC(=O)[C@@H]1C[C@@H]2CN1C(=O)[C@H](C1CCCCC1)NC(=O)Cc1cccc(c1)OCCCO2)C(=O)C(=O)NCC(=O)N[C@H](CO)c1ccccc1` (some centres not stated), the Ki on NS3 came out at 60 nM.
On to `CCCC(NC(=O)[C@@H]1C[C@@H]2CN1C(=O)[C@H](C1CCCCC1)NC(=O)Cc1cccc(c1)OCCCO2)C(=O)C(=O)NC` (some centres not stated), for which, at NS3, the Ki was determined as 9900 nM.
With `CCCC(NC(=O)[C@@H]1C[C@@H]2CN1C(=O)[C@H](C1Cc3ccccc3C1)NC(=O)Cc1cccc(c1)OCCC(C)(C)O2)C(=O)C(=O)NCC(=O)N[C@H](C(=O)N(C)C)c1ccccc1` (some centres not stated), at NS3, the Ki amounted to 40 nM.
Compound `CCCC(NC(=O)[C@@H]1C[C@@H]2CN1C(=O)[C@H](C1CCCCC1)NC(=O)Cc1cccc(c1)OCCC(C)(C)O2)C(=O)C(=O)NCC(=O)OCc1ccccc1` (some centres not stated) came in with a Ki on NS3 of 88 nM.
Consider `CCCC(NC(=O)[C@@H]1C[C@@H]2CN1C(=O)[C@H](C1CCCCC1)NC(=O)Cc1cccc(c1)OCCCO2)C(=O)C(=O)NCC(=O)N[C@H](C(=O)OC(C)(C)C)c1ccccc1` (some centres not stated), for which affinity on NS3 was put at a Ki of 44 nM. This Ki is about 2-fold lower than that of the compound before.
On the same count and under the same terms, in the case of `CCCC(NC(=O)[C@@H]1C[C@@H](OC(C)(C)C)CN1C(=O)[C@@H](NC(=O)OC(C)(C)C)C1CCCCC1)C(=O)C(=O)NCC(=O)N[C@H](C(N)=O)c1ccccc1` (some centres not stated) (Boc-[Chg][Hyp](tBu)[X1]G[Phg]-NH2) it was 220 nM.
Still for that read-out and setting: in the case of `CCCC(NC(=O)[C@@H]1C[C@@H]2CN1C(=O)[C@H](C1CCCCC1)NC(=O)Cc1cccc(c1)OCCC(C)(C)O2)C(=O)C(=O)NCC(=O)NCc1ccccc1` (some centres not stated) it was 269 nM.
As for `CCCC(NC(=O)[C@@H]1C[C@@H]2CN1C(=O)[C@H](C1CCCCC1)NC(=O)Cc1cccc(c1)OCCC(C)(C)O2)C(=O)C(N)=O` (some centres not stated), the AUC in data set [1] turned out to be 0.3 µM·h. Besides, the Ki on NS3 was 220 nM.
As to `CCC[C@H](NC(=O)[C@@H]1C[C@@H]2CN1C(=O)[C@H](C1CCCCC1)NC(=O)Cc1cccc(c1)OCCCO2)C(=O)C(=O)NCC(=O)N[C@H](C(=O)N(C)C)c1ccccc1`, the figures for the bioavailability in data set [2] and in data set [6] were 90% and 3%, respectively. The AUC was found to be 1.5 µM·h in data set [1], 41.6 µM·h in data set [3] and 23.1 µM·h in data set [5]. The Ratio Ki in data set [4] is 46. Besides, the affinity on NS3, expressed as Ki, was 8 nM. This compound came in with an IC50 in the data set with Hepatitis C virus of 400 nM.
`C=CCNC(=O)C(=O)C(CCC)NC(=O)[C@@H]1C[C@@H]2CN1C(=O)[C@H](C1CCCCC1)NC(=O)Cc1cccc(c1)OCCCO2` (some centres not stated) showed a Ki on NS3 of 10000 nM.
The compound `CCCC(NC(=O)[C@@H]1C[C@@H]2CN1C(=O)[C@H](C1CCCCC1)NC(=O)Cc1cccc(c1)OCCC(C)(C)O2)C(=O)C(=O)NCC(=O)O` (some centres not stated) displayed a Ki at NS3 of 720 nM.
At NS3, `CCC[C@@H](NC(=O)[C@@H]1C[C@@H]2CN1C(=O)[C@H](C1CCCCC1)NC(=O)Cc1cccc(c1)OCCCO2)C(=O)C(=O)NCC(=O)N[C@H](C(=O)N(C)C)c1ccccc1` displayed a Ki of 500 nM.
For the compound `CCCC(NC(=O)[C@@H]1C[C@@H]2CN1C(=O)[C@H](C(C)C)NC(=O)Cc1cccc(c1)OCCC(C)(C)O2)C(=O)C(=O)NCC(=O)N[C@H](C(=O)N(C)C)c1ccccc1` (some centres not stated), affinity at NS3 was put at a Ki of 19 nM.
The same measure, in the same setting: under `CCCC(NC(=O)[C@@H]1C[C@@H]2CN1C(=O)[C@H](C(C)CC)NC(=O)Cc1cccc(c1)OCCC(C)(C)O2)C(=O)C(=O)NCC(=O)N[C@H](C(=O)N(C)C)c1ccccc1` (some centres not stated) stands 70 nM; under `CCCC(NC(=O)[C@@H]1C[C@@H]2CN1C(=O)[C@H](C1CCCCC1)NC(=O)Cc1cccc(c1)OCCCO2)C(=O)C(=O)NCC(=O)OCc1ccccc1` (some centres not stated), 430 nM; under `CCCC(NC(=O)[C@@H]1C[C@@H]2CN1C(=O)[C@H](C1CCCCC1)NC(=O)Cc1cccc(c1)OCCCO2)C(=O)C(=O)NCC(=O)NCc1ccccc1` (some centres not stated), 1100 nM.
In the case of `CCCC(NC(=O)[C@@H]1C[C@@H]2CN1C(=O)[C@H](c1ccccc1)NC(=O)Cc1cccc(c1)OCCC(C)(C)O2)C(=O)C(=O)NCC(=O)N[C@H](C(=O)N(C)C)c1ccccc1` (some centres not stated), the Ki at NS3 stood at 46 nM.
As to `CCCC(NC(=O)[C@@H]1C[C@@H]2CN1C(=O)[C@H](C1CCCCC1)NC(=O)Cc1cccc(c1)OCCCO2)C(=O)C(=O)NCC(=O)O` (some centres not stated), the Ki at NS3 turned out to be 7400 nM. Against the preceding compound, the Ki is about 160-fold higher.
Turning to `CCCC(NC(=O)[C@@H]1C[C@@H]2CN1C(=O)[C@H](C1CCCCC1)NC(=O)Cc1cccc(c1)OCCC(C)(C)O2)C(=O)C(=O)NCC(=O)N[C@H](C(=O)OC(C)(C)C)c1ccccc1` (some centres not stated), the Ki on NS3 worked out at 16 nM. Against the preceding compound, the Ki is about 460-fold lower.
On to `CCCC(NC(=O)[C@@H]1C[C@@H]2CN1C(=O)[C@H](C1CCCCC1)NC(=O)Cc1cccc(c1)OCCC(C)(C)O2)C(=O)C(=O)NCC(=O)N[C@H](C(=O)N(C)C)c1ccccc1` (some centres not stated), for which the bioavailability in data set [2] was 77%; in data set [6] it was 2.1%. In addition, the figures for the AUC in data set [1], in data set [3] and in data set [5] were 0.46 µM·h, 16.5 µM·h and 2.2 µM·h, respectively. In addition, the Ratio Ki in data set [4] is 107. This compound also registered a Ki on NS3 of 6 nM. The IC50 with Hepatitis C virus stood at 130 nM.
Turning to `CCCC(NC(=O)[C@@H]1C[C@@H]2CN1C(=O)[C@H](C1CCCCC1)NC(=O)Cc1cccc(c1)OCCCO2)C(=O)C(=O)O` (some centres not stated), affinity on NS3 was put at a Ki of 6100 nM.
Take `CCCC(NC(=O)[C@@H]1C[C@@H]2CN1C(=O)[C@H](C(C)(C)C)NC(=O)Cc1cccc(c1)OCCC(C)(C)O2)C(=O)C(=O)NCC(=O)N[C@H](C(=O)N(C)C)c1ccccc1` (some centres not stated): the Ratio Ki in data set [4] was determined as 306. At NS3, this compound yielded a Ki of 17 nM. In the data set with Hepatitis C virus, this compound came in with an IC50 of 200 nM.
`CCCC(NC(=O)[C@@H]1C[C@@H]2CN1C(=O)[C@H](C1CCCCC1)NC(=O)Cc1cccc(c1)OCCCO2)C(=O)C(=O)NCC(=O)N[C@H](C(=O)O)c1ccccc1` (some centres not stated): the Ki on NS3 came out at 10 nM.
For the compound `C=CCNC(=O)C(=O)C(CCC)NC(=O)[C@@H]1C[C@@H]2CN1C(=O)[C@H](C1CCCCC1)NC(=O)Cc1cccc(c1)OCCC(C)(C)O2` (some centres not stated), the AUC in data set [1] was determined as 26.3 µM·h; in data set [3], 34.7 µM·h; in data set [5] it was 13.6 µM·h. Further, at NS3, the Ki is 530 nM. Moreover, in the data set with Hepatitis C virus, the IC50 was 400 nM. The compound also came in with a bioavailability in data set [6] of 97%.
As for `CCCC(NC(=O)[C@@H]1C[C@@H]2CN1C(=O)[C@H](C1CCCCC1)NC(=O)Cc1cccc(c1)OCCCO2)C(=O)C(=O)NCC(=O)N[C@H](C#N)c1ccccc1` (some centres not stated), at NS3, the affinity, expressed as Ki, was 310 nM.

The term Ki denotes the equilibrium dissociation constant of an inhibitor or competing ligand from its target. A low value points to tighter binding. One may read the AUC as the area under the concentration-time curve, a measure of exposure. A low value points to low exposure. For orientation: bioavailability means the share of a dose that reaches the circulation, judged against a reference dose that is usually intravenous. Read a high bioavailability as much systemic uptake. The IC50 is the concentration that gives 50% inhibition.
